This note sets out measurements from ChEMBL document CHEMBL1134284, “The biological effects of structural variation at the meta position of the aromatic rings and at the end of the alkenyl chain in the alkenyldiarylmethane series of non-nucleoside reverse transcriptase inhibitors” (J Med Chem, 2001).

Data set [1] concerns CCRF-CEM. The experiment in a line: Antiviral activity against site directed resistant isolate HIV-1 L100I in CEM cells. It is filed as functional, cell-based, Homo sapiens. The method in brief: (§1)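 CEM-SS cells in RPMI 1640 with 10% heat-inactivated FBS were infected with NL4-3 molecular clones carrying site-directed RT mutations. Cytoprotection from virus-induced syncytial killing was read by MTS/phenazine ethosulfate reduction (A490) 6 days after infection. […] Triplicate, variation of mean about 10%.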

The test system of data set [2] is CCRF-CEM. The experiment in a line: Antiviral activity against site directed 4X AZT resistant isolate HIV-1 L100I in CEM cells. The class given is functional, cell-based, Homo sapiens. The method in brief:
(§2)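 CEM-SS cells infected with low-cytopathicity site-directed RT-mutant NL4-3 clones (A98G, L74V, 4XAZT = D67N/K70R/T215Y/K219Q, 4XAZT/L100I). Replication was quantified by p24 ELISA rather than cytoprotection. […] Triplicate, variation of mean about 10%.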

Data set [3] in a line: Antiviral activity against subtype isolate D strain in PBLs (peripheral blood lymphocytes). The class given is functional, cell-based. The conditions noted are these: Homo sapiens. The procedure, abridged:
(§3)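 PBMCs isolated from hepatitis- and HIV-seronegative donors by Ficoll-Hypaque gradient and stimulated 3 days with phytohemagglutinin/IL-2. Infected with pediatric low-passage clinical isolates or NIAID subtype isolates, in RPMI 1640 with 10% FBS, 2 mM glutamine, penicillin/streptomycin. Replication read as supernatant reverse transcriptase activity. […] Run in triplicate, with AZT as positive control.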

Data set [4] has as its system Human immunodeficiency virus type 1 (RF/HAT ISOLATE). The experiment in a line: Inhibitory concentration for cytopathicity of HIV-1RF in CEM-SS cells. It is filed as functional, organism-based. As to conditions: Human immunodeficiency virus 1, RF; call rule not given here. The procedure, abridged: (§4)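 CEM-SS cells kept in RPMI 1640 with 10% heat-inactivated FBS, 2 mM glutamine, penicillin/streptomycin. Microtiter assay with cytopathic HIV-1 RF, or mock infection for toxicity. Viability read by MTS/phenazine ethosulfate reduction (absorbance 490 nm) 6 days after infection. […] Triplicate.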

The nature of data set [5]: Antiviral activity against subtype isolate B strain in PBLs (peripheral blood lymphocytes). It is filed as functional, cell-based, Homo sapiens. The method in brief:
as §3

Data set [6] deals with CCRF-CEM. The experiment in a line: Antiviral activity against site directed resistant isolate HIV-1 K101E in CEM cells. It is filed as functional, cell-based, Homo sapiens.
Data set [7] relates to CCRF-CEM. The experiment in a line: Antiviral activity against site directed resistant isolate HIV-1 Y188C in CEM cells. It is filed as functional, cell-based, Homo sapiens. The method in brief:
as §1

For data set [8], the system named is CCRF-CEM. The experiment in a line: Antiviral activity against site directed resistant isolate HIV-1 L74V in CEM cells. It is filed as functional, cell-based, Homo sapiens. The procedure, abridged: as §2
A short description of data set [9]: Antiviral activity against subtype isolate C strain in PBLs (peripheral blood lymphocytes). It is filed as functional, cell-based. The conditions noted are these: Homo sapiens. The method in brief: as §3
The test system of data set [10] is CCRF-CEM. The experiment in a line: Antiviral activity against site directed resistant isolate HIV-1 Y181C in CEM cells. The class given is functional, cell-based, Homo sapiens. The procedure, abridged: as §1
The nature of data set [11]: Antiviral activity against SLKA virus strain in PBLs (peripheral blood lymphocytes). As to conditions: Homo sapiens. It is filed as functional, cell-based. The method in brief:
as §3

Data set [12] concerns CCRF-CEM. The experiment in a line: Antiviral activity against site directed 4X AZT resistant isolate HIV-1 in CEM cells. As to conditions: Homo sapiens, CCRF-CEM. The class given is functional, cell-based, Homo sapiens.
The test system of data set [13] is CCRF-CEM. The experiment in a line: Antiviral activity against site directed resistant isolate HIV-1 K103N in CEM cells. The class given is functional, cell-based, Homo sapiens. The procedure, abridged: as §1
Data set [14] relates to CCRF-CEM. The experiment in a line: Antiviral activity against site directed resistant isolate HIV-1 V106A in CEM cells. It is filed as functional, cell-based, Homo sapiens. The procedure, abridged:
as §1

Data set [15] can be described thus: Antiviral activity against WEJO virus strain in PBLs (peripheral blood lymphocytes). The class given is functional, cell-based. As to conditions: Homo sapiens. The method in brief:
as §3

Data set [16] relates to CCRF-CEM. The experiment in a line: Antiviral activity against site directed resistant isolate HIV-1 V179D in CEM cells. It is filed as functional, cell-based, Homo sapiens. The method in brief: as §1
A short description of data set [17]: Antiviral activity against ROJO virus strain in PBLs (peripheral blood lymphocytes). The class given is functional, cell-based. As to conditions: Homo sapiens. The method in brief: as §3
Data set [18] in a line: Antiviral activity against TEKI virus strain in PBLs (peripheral blood lymphocytes). The class given is functional, cell-based. As to conditions: Homo sapiens. The method in brief:
as §3

Data set [19] relates to CCRF-CEM. The experiment in a line: Antiviral activity against site directed wild-type enzyme isolate HIV-1 NL4-3WT in CEM cells. The class given is functional, cell-based. The conditions noted are these: Homo sapiens. The procedure, abridged:
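Wild-type NL4-3 in CEM-SS cells, measured both by MTS cytoprotection 6 days after infection and by p24 ELISA. The IC50 is the mean of the two methods' values.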

Data set [20] is described as follows: Antiviral activity against multi drug resistant MDR 769 strain in PBLs (peripheral blood lymphocytes). It is filed as functional, cell-based. As to conditions: Homo sapiens. The procedure, abridged:
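PBMC from hepatitis- and HIV-seronegative donors isolated by Ficoll-Hypaque gradient and stimulated 3 days with phytohemagglutinin/IL-2 before infection. Medium RPMI 1640 with 10% FBS, 2 mM glutamine, penicillin/streptomycin. Replication read as supernatant reverse transcriptase activity. […] Run in triplicate, SD within triplicate under 10%; AZT positive control.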

The test system of data set [21] is CEM-SS. The experiment in a line: Concentration required for cytotoxicity against mock infected CEM-SS cells. The conditions noted are these: Homo sapiens. The class given is functional. The procedure, abridged: as §4
A short description of data set [22]: Antiviral activity against subtype isolate F strain in PBLs (peripheral blood lymphocytes). The class given is functional, cell-based, Homo sapiens. As to conditions: Homo sapiens. The method in brief: as §3
Data set [23] can be described thus: Antiviral activity against Ba-L monocyte tropic isolate strain in monocyte. It is filed as functional. As to conditions: Homo sapiens. The method in brief: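 Monocytes isolated from hepatitis- and HIV-seronegative donors by Ficoll-Hypaque gradient, cultured 6 days into macrophages, then infected with Ba-L. Medium RPMI 1640 with 10% FBS, 2 mM glutamine, penicillin/streptomycin. Replication read as p24 antigen by ELISA 6 days postinfection. […] Run in triplicate, with AZT as positive control.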

Data set [24] is described as follows: Antiviral activity against subtype isolate A strain in PBLs (peripheral blood lymphocytes). The class given is functional, cell-based. The conditions noted are these: Homo sapiens. The procedure, abridged:
as §3

Data set [25] can be described thus: Antiviral activity against subtype isolate O strain in PBLs (peripheral blood lymphocytes). It is filed as functional, cell-based, Homo sapiens. The method in brief: as §3
The nature of data set [26]: Antiviral activity against subtype isolate G strain in PBLs (peripheral blood lymphocytes). The conditions noted are these: Homo sapiens. The class given is functional, cell-based. The procedure, abridged:
as §3

Data set [27] concerns CEM-SS. The experiment in a line: Inhibitory concentration for cytopathicity of HIV-1RF in CEM-SS cells; Not active. It is filed as functional, cell-based, Homo sapiens. The method in brief: as §4
(In general: Protection from cytopathic effect is a common read-out in antiviral testing.)

Data set [28] has as its target Human immunodeficiency virus type 1 reverse transcriptase (Human immunodeficiency virus 1, UniProt Q72547). The experiment in a line: Inhibitory activity against HIV-1 Reverse Transcriptase with rCdG as the template primer. The method in brief:
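Cell-free assay with purified recombinant HIV-1 RT (p66/p51 dimer). Activity measured as [32P]GTP incorporation into the poly(rC)/oligo(dG) homopolymer template/primer. IC50 is reported as inhibition of enzyme activity.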

A short description of data set [29]: Ratio of CC50/EC50 was determined. The conditions noted are these: read-out: TI. The method in brief:
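HIV-1 RF–infected CEM-SS cells (RPMI 1640, 10% heat-inactivated FBS, 2 mM glutamine, penicillin/streptomycin), plus mock-infected CEM-SS in parallel. Cell killing and viability were read by MTS/phenazine ethosulfate reduction at 490 nm 6 days after infection. […] Index = CC50 ÷ EC50. Triplicate tests.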

Data set [30] is described as follows: Antiviral activity against subtype isolate E strain in PBLs (peripheral blood lymphocytes). The class given is functional, cell-based. The conditions noted are these: Homo sapiens.
For data set [31], the system named is CCRF-CEM. The experiment in a line: Antiviral activity against site directed resistant isolates in HIV-1 A98G CEM cells. It is filed as functional, cell-based, Homo sapiens. The procedure, abridged: as §2

What is called IC50 is the point on the concentration scale where inhibition reaches its midpoint. The EC50 is the midpoint of the concentration-response curve. One may read the CC50 as the concentration at which the toxic effect on the cells reaches its halfway point. A high value points to better tolerance by the cells. In the case of `COC(=O)CCCC=C(c1cc(Cl)c(OC)c(C(=O)OC)c1)c1cc(Cl)c(OC)c(C(=O)OC)c1`, the half-inhibitory concentration (IC50) in [1] was determined as 408 nM; in data set [2] it was 490 nM; in [3] it was 180 nM; in [5], 12700 nM; in data set [6], 366 nM; in data set [7], 3300 nM. Besides, the concentration for half-maximal inhibition (IC50) is 469 nM in data set [8]; 410 nM in data set [9]; above 20000 nM in data set [10]; 1300 nM in data set [11]; 75 nM in [12]; 600 nM in data set [13]. Also, the concentration for half-maximal inhibition (IC50) is above 20000 nM in data set [14]; 600 nM in data set [15]; 1300 nM in data set [16]; 750 nM in data set [17]; 800 nM in [18]; 850 nM in data set [19]. Moreover, the half-inhibitory concentration (IC50) in data set [20] amounted to 16900 nM; in data set [22], 1300 nM; in [23] it was 5400 nM; in data set [24] it was 100 nM; in data set [25] it was 12000 nM; in data set [26] it was 600 nM. In [4], this molecule gave a half-maximal effective concentration (EC50) of 13 nM. Besides, the half-maximal cytotoxic concentration (CC50) in data set [21] was determined as 31600 nM.
Consider `COC(=O)c1cc(C(=CCCCC(=O)OC(C)C)c2cc(C)c(OC)c(C(=O)OC)c2)cc(C)c1OC`, for which, in data set [27], the EC50 entry is reported as “Not Active”. Further, in [28], the concentration for half-maximal inhibition (IC50) is 60400 nM. In data set [21], the CC50 came out at 4320 nM.
Take `COC(=O)c1cc(C(=CCCNC(C)=O)c2cc(Cl)c(OC)c(C(=O)OC)c2)cc(Cl)c1OC`: the EC50 entry in [27] is on record as “Not Active”. This molecule returned an IC50 in [28] above 100000 nM. This molecule showed a CC50 in data set [21] of 19100 nM.
`CCOC(=O)CCCC=C(c1cc(Br)c(OC)c(C(=O)OC)c1)c1cc(Br)c(OC)c(C(=O)OC)c1`: the IC50 was 15 nM in [1]; 370 nM in data set [2]; 30 nM in [3]; 4900 nM in data set [5] (Homo sapiens); 957 nM in data set [6]; 1800 nM in [7]. Further, the half-maximal inhibitory concentration (IC50) in data set [8] was found to be 352 nM; in [9] it was 150 nM; in data set [10], 4400 nM; in [11], 1100 nM; in [12] it was 70 nM; in [13] it was 460 nM. Further, the concentration for half-maximal inhibition (IC50) in [14] stood at 7020 nM; in [16], 2500 nM; in [30] it was 100 nM; in data set [17], 200 nM; in [18], 1000 nM; in [19] it was 440 nM. Besides, the half-maximal inhibitory concentration (IC50) in [20] was determined as 6300 nM; in data set [31] it was 15 nM; in data set [28], 359 nM; in data set [22] it was 760 nM; in data set [23], 4400 nM; in data set [24] it was 200 nM. Moreover, the IC50 in data set [25] (Homo sapiens) worked out at 21000 nM; in [26], 400 nM. This molecule also registered an EC50 in data set [4] of 7 nM. Also, the selectivity ratio in data set [29] was 2360. In addition, the CC50 in [21] is 16500 nM.
Regarding `Cc1ccnc2c1NC(=O)c1cccnc1N2C1CC1` [NEVIRAPINE], the IC50 worked out at 180 nM in data set [1]; 207 nM in data set [2]; 5 nM in data set [6]; 8300 nM in data set [7]; 61 nM in [8]; 8270 nM in data set [10]. For the same molecule, the IC50 in [12] amounted to 8 nM; in data set [13], 1440 nM; in data set [14], 1880 nM; in [16], 70 nM; in [19] it was 29 nM; in data set [31] it was 222 nM.
